Published values gathered from unrelated publications.
Each line is one published result; the experiments were not run side by side.
Target: Calcium/calmodulin-dependent protein kinase type IV (CAMK4, Homo sapiens, UniProt Q16566)
Residues used in one study (Q16566 1-473): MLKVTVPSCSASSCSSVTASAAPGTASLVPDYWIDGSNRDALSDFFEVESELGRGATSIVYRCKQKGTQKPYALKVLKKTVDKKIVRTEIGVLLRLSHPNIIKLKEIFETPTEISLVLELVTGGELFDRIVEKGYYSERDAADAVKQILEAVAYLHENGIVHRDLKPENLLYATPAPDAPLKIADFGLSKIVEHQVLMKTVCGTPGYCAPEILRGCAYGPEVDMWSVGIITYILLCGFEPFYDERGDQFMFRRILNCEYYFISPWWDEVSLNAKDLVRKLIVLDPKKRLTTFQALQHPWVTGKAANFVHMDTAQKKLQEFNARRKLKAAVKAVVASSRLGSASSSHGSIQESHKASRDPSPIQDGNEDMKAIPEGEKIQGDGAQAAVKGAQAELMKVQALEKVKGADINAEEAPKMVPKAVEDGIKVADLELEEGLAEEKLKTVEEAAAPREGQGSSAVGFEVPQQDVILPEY

`O=C1NC(=O)c2cc(Nc3ccc(F)cc3)c(Nc3ccc(F)cc3)cc21` gave a remaining signal of 98.7% (cell-free assay; 0.5 µM).
For `Cn1c2c(Cl)c(Cl)ccc2c2cn[nH]c(=O)c21`, the ΔTm was 0.1 °C (thermal stability; DSF; 10 µM).
For `COc1cccc(CNC(=O)c2nc3scc(COCc4ccc(C(=O)O)cc4)c3c(=O)[nH]2)c1`, the remaining binding was 100% (cell-free assay; competition with immobilised ligand; 1 µM).
`Oc1cccc(-c2nc(N3CCOCC3)c3oc4ncccc4c3n2)c1` has a remaining signal of 103% (cell-free assay; 0.5 µM).
For `CC(C)c1ccc(NC(=O)c2cccs2)c(-c2nc3ccccc3[nH]c2=O)c1`, the activity vs control was 116% (enzyme activity; inhibitor; 1 µM).
With `CNC(=O)c1cc(Oc2ccc(NC(=O)Nc3ccc(Cl)c(C(F)(F)F)c3)cc2)ccn1` the inhibition was 10% (enzyme activity; inhibitor; 10 µM).
`CN(C)C1CCN(CC#Cc2nn(C3CCCC3)c3nc(NCc4ccccc4)ncc23)C1` (stereo not drawn) gave an inhibition of 4% (enzyme activity; inhibitor; FRET; 0.1 µM).
For `O=C(O)c1ccc2c3c1cccc3c(=O)n1c3ccccc3nc21`, the remaining signal was 101% (cell-free assay; 0.5 µM).
`Cc1ncc([N+](=O)[O-])n1C(=NO)c1ccccc1C(F)(F)F` gave an inhibition of 27.6% (enzyme activity; inhibitor; 10 µM).
For `Cn1c2c(c3ccc(Cl)c(Cl)c31)C(C#N)C1(CCOCC1)NC2=O` (stereo not drawn), the ΔTm was 0 °C (thermal stability; DSF; 10 µM).
`O=C(NCCCC1CCCCC1)c1ccc(CNC(=O)c2cnn(-c3ccccc3)c2C(F)(F)F)cc1` gave a remaining binding of 100% (cell-free assay; competition with immobilised ligand; 0.1 µM).
The remaining activity of `CC(C)(O)[C@H]1CC[C@H](Nc2ccc3ncc(-c4cccc(C(F)(F)F)c4)n3n2)CC1` is reported as 107% (enzyme activity; inhibitor; 1 µM).
For `Cc1nccc(COC(=O)N2C[C@@H]3[C@@H](CNC(=O)c4ccc5[nH]nnc5c4)[C@@H]3C2)n1`, the remaining binding was 95% (cell-free assay; competition with immobilised ligand; 1 µM).
For `CCN(CC)CCNC(=O)c1c(C)[nH]c(/C=C2\C(=O)Nc3ccc(F)cc32)c1C`, the inhibition was 87% (enzyme activity; inhibitor; 10 µM).
`Cn1c2c(c3ccc(Cl)c(Cl)c31)C(C#N)C1(CCCCC1)NC2=O` (racemic) has a ΔTm of 0.7 °C (thermal stability; DSF; 10 µM).
`CC/C(=N\NC(=O)NCc1cccc(O)c1)c1ccc(O)c(C)c1O` gave an inhibition of 1.3% (enzyme activity; inhibitor; 0.1 µM).
With `COc1cc2ncnc(Nc3ccc(Oc4ccccc4)c(C)c3C)c2cc1OC` the inhibition was -2% (enzyme activity; inhibitor; 1 µM).
With `Clc1ccc(Nc2nnc(Cc3ccncc3)c3ccccc23)cc1` the remaining signal was 93.4% (cell-free assay; 0.5 µM).
For `O=C(Nc1cnn(-c2csc(C(=O)NC3COC3)c2)c1)Nc1c(F)cccc1Cl`, the remaining activity was 98.7% (enzyme activity; inhibitor; 5 µM).
With `COc1cc2c(N3CCN(C(=O)Nc4ccc(OC(C)C)cc4)CC3)ncnc2cc1OCCCN1CCCCC1` the remaining signal was 99.3% (cell-free assay; 0.5 µM).
`O=C(NS(=O)(=O)c1ccc(NCC2CCOCC2)c([N+](=O)[O-])c1)c1ccc(N2CCN(Cc3ccc(C(F)(F)F)cc3-c3ccc(Cl)cc3)CC2)cc1Oc1cnc2[nH]ccc2c1` has a remaining binding of 100% (cell-free assay; competition with immobilised ligand; 1 µM).
For `O=C(Nc1cnn(-c2csc(C(=O)NC3COC3)c2)c1)Nc1ccccc1Cl`, the remaining activity was 114% (enzyme activity; inhibitor; 5 µM).
For `Cc1ccc(Nc2nccc(N(C)c3ccc4c(C)n(C)nc4c3)n2)cc1S(N)(=O)=O`, the remaining signal was 95.9% (cell-free assay; inhibitor; 0.5 µM).
With `Cn1nc(C(=O)NCc2ccc(C(=O)O)cc2)cc1-c1ccc2[nH]ccc2c1` the remaining binding was 92% (cell-free assay; competition with immobilised ligand; 0.1 µM).
With `CN1CCC2(CC1)NC(=O)c1c(c3ccc(Cl)c(Cl)c3n1C)C2C#N` (racemic) the ΔTm was -0.2 °C (thermal stability; DSF; 10 µM).
With `CCc1ccccc1C(=O)Nc1n[nH]c2c(C)c(F)c(C3C(C#N)=C(C)N(C)C(C)=C3C#N)cc12` the remaining binding was 56% (cell-free assay; competition with immobilised ligand; 1 µM).
With `CCCOc1ccc(OC)c(F)c1C(=O)c1ccc(C(=O)N[C@@H]2CNC[C@H]2NC(=O)c2ccc3[nH]ncc3c2)cc1` the remaining activity was 95% (enzyme activity; inhibitor; 10 µM).
`Cn1c2c(c3ccc(Cl)c(Cl)c31)C(C#N)C1(CCNCC1)NC2=O` (racemic) has a ΔTm of -0.1 °C (thermal stability; DSF; 10 µM).
`CNc1cccc2cc(C(=O)Nc3ccc(C(=O)O)cc3)c(=O)[nH]c12` gave an inhibition of 11% (enzyme activity; inhibitor; 10 µM).
`O=S(=O)(NC1CCC(c2cc(F)ccc2F)(S(=O)(=O)c2ccc(Cl)cc2)CC1)C(F)(F)F` (stereo not drawn) gave a remaining binding of 100% (cell-free assay; competition with immobilised ligand; 1 µM).
With `CCN1CCC2(CC1)NC(=O)c1c(c3ccc(Cl)c(Cl)c3n1C)C2C#N` (racemic) the ΔTm was 0.1 °C (thermal stability; DSF; 10 µM).
`O=C(O)[C@H]1[C@H](Cn2nnc3ccccc3c2=O)CC[C@@H]1C(=O)c1ccc(OCCC2CCOCC2)cc1` gave a remaining binding of 78% (cell-free assay; competition with immobilised ligand; 1 µM).
For `Nc1ncnc2occ(-c3ccc(NC(=O)Nc4cc(C(F)(F)F)ccc4F)cc3)c12`, the remaining signal was 1.5% (cell-free assay; inhibitor; 20 µM).
